In ChEMBL document CHEMBL4190310, “Identification of 3,4-dihydro-2H-thiochromene 1,1-dioxide derivatives with a phenoxyethylamine group as highly potent and selective α1D adrenoceptor antagonists” (Eur J Med Chem, 2017):

Key:
[1] = biological target: T1, Alpha-1D adrenergic receptor (Homo sapiens, UniProt P25100); experiment: Displacement of 7-methoxy-[3H]-prazosin from human alpha1D-adrenoreceptor expressed in CHOK1 cell membranes after 60 mins by TopCount liquid scintillation counting method
T1 sequence (P25100 whole entry): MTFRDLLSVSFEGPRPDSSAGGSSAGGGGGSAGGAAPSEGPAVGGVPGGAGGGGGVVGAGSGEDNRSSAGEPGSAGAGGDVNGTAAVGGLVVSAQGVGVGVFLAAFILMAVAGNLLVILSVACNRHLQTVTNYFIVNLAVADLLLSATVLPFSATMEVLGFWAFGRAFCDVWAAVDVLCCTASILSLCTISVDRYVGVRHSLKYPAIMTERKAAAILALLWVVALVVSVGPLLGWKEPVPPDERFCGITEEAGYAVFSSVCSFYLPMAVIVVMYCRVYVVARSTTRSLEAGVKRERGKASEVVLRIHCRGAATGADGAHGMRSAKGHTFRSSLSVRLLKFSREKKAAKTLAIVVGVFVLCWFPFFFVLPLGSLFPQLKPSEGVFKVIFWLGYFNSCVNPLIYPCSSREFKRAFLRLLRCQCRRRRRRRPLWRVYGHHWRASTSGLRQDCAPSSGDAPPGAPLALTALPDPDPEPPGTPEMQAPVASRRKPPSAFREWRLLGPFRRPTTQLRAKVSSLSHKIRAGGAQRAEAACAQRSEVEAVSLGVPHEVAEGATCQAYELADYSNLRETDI
Method in brief: (§1)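 Membranes (10 µg protein per receptor subtype) incubated with 2.5 nmol/L 7-methoxy-[3H]-prazosin and test compound at 12 concentrations. Buffer: 50 mmol/L Tris-HCl pH 7.5, 10 mmol/L MgCl2, 5 mmol/L EDTA, 0.5% BSA. Incubated 60 min at room temperature, then filtered on GF/C and washed with Tris-HCl. Nonspecific binding set with 10 µmol/L phentolamine. IC50 from logistic regression; Ki = IC50/(1 + [ligand]/Kd).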

[2] = biological target: T2, Alpha-1B adrenergic receptor (Homo sapiens, UniProt P35368); experiment: Displacement of 7-methoxy-[3H]-prazosin from human alpha1B-adrenoreceptor expressed in CHOK1 cell membranes after 60 mins by TopCount liquid scintillation counting method; method in brief: as §1
T2 sequence (P35368 whole entry): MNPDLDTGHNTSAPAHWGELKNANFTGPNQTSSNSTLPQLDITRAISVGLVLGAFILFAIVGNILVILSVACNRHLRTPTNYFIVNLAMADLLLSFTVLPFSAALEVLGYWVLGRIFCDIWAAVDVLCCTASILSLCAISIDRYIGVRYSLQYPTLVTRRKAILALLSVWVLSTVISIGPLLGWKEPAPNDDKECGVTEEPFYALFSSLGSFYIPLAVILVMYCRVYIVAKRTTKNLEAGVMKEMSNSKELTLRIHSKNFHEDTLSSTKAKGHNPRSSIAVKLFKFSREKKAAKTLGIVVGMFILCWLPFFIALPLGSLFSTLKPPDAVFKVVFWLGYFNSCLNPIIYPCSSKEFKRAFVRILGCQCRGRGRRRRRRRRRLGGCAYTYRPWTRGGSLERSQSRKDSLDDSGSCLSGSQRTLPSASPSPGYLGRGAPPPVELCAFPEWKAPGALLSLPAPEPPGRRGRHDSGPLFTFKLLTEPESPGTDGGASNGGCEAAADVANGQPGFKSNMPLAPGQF

[3] = biological target: T3, Alpha-1A adrenergic receptor (Homo sapiens, UniProt P35348); experiment: Displacement of 7-methoxy-[3H]-prazosin from human alpha1A-adrenoreceptor expressed in CHOK1 cell membranes after 60 mins by TopCount liquid scintillation counting method; method in brief: as §1
T3 sequence (P35348 whole entry): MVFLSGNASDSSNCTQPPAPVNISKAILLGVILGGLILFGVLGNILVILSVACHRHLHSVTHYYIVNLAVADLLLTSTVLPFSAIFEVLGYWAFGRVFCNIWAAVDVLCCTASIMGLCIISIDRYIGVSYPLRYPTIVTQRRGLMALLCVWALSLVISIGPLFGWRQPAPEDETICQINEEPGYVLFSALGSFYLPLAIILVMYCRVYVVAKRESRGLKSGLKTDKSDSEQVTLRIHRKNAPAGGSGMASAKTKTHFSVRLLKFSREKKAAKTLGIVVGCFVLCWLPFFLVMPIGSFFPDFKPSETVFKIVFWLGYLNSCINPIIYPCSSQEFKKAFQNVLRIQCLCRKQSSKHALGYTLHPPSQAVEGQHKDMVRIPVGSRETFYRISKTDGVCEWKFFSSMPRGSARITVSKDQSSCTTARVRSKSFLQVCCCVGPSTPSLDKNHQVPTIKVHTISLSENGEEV

Homo sapiens [4] = species on record: Homo sapiens; experiment: Selectivity ratio of Ki for human alpha1A-adrenoreceptor to Ki for human alpha1D-adrenoreceptor
Homo sapiens [5] = species on record: Homo sapiens; experiment: Selectivity ratio of Ki for human alpha1B-adrenoreceptor to Ki for human alpha1D-adrenoreceptor
[6] = biological target: T4, Alpha-1D adrenergic receptor (Rattus norvegicus) (UniProt P23944); experiment: Antagonist activity at alpha1D-adrenoreceptor in Wistar rat bladder strips assessed as relaxation of PHE-induced contractile response after 30 mins; type: functional
T4 sequence (whole entry): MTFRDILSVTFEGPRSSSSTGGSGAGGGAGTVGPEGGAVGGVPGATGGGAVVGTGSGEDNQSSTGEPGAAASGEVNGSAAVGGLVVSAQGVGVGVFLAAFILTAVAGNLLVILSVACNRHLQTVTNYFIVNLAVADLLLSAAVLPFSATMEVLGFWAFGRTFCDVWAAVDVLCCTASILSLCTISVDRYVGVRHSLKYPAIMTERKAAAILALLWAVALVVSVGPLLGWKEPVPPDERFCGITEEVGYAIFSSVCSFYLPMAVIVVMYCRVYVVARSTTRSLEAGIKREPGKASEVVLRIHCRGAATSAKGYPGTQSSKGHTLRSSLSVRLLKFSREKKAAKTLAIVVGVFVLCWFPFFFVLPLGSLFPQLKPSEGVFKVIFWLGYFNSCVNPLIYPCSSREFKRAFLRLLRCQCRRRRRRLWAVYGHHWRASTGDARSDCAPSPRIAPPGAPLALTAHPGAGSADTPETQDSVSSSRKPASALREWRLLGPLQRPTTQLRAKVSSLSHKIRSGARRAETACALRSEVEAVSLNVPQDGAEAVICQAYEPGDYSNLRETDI

CYP3A4 = CYP3A4 (Homo sapiens, UniProt P08684); experiment: Inhibition of human microsomal CYP3A4 at 10 uM after 10 mins by LC-MS/MS analysis relative to control; type: ADME; details: microsomes
Sequence of CYP3A4 (P08684 whole entry): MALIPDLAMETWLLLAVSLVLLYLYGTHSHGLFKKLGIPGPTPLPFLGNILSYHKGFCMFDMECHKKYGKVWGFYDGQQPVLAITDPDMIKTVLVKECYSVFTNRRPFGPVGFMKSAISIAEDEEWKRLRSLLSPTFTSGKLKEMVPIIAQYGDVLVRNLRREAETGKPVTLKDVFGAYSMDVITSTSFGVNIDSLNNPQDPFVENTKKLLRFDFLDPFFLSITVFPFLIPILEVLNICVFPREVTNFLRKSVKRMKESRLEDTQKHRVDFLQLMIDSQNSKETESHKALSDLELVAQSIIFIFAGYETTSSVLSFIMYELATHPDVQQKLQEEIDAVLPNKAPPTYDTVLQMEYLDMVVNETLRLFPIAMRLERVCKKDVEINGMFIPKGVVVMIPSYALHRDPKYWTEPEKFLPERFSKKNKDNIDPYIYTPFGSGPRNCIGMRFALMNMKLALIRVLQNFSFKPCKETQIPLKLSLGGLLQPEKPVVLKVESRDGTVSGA
Method in brief: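 Reversible inhibition test. Midazolam substrate incubated with 0.1 mg/mL human liver microsomes and 10 µM test compound for 10 min at 37 °C. Stopped with acetonitrile/water.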

Row | SMILES | Ki [1] [nM] | Ki [2] [nM] | Ki [3] [nM] | Ratio Ki (Homo sapiens [4]) | Ratio Ki (Homo sapiens [5]) | IC30 [6] [nM] | inhibition at 10 min, 10 µM (CYP3A4) [%]
1 | CS(=O)(=O)c1ccc(Cl)cc1CNCCOc1cc(F)ccc1Cl | 17 | 1100 | 1800 | 110 | 65 | 250 | –
2 | CC(NCCOc1cc(F)ccc1Cl)c1ccccc1S(C)(=O)=O (stereo unspecified) | > 94 | > 120 | > 270 | – | – | – | –
3 | O=S1(=O)CC(NCCOc2cc(F)ccc2Cl)c2ccccc21 (stereo unspecified) | > 94 | > 120 | > 270 | – | – | – | –
4 | Fc1ccc(Cl)c(OCCNCc2cccc(Cl)c2)c1 | 65 | > 120 | > 270 | – | – | – | –
5 | NC(=O)c1ccc2c(c1)C(NCCOc1cc(F)ccc1F)CCS2(=O)=O (stereo unspecified) | 86 | – | – | – | – | – | 12.5
6 | O=S1(=O)CCC(NCCOc2cc(F)ccc2F)c2ccccc21 (stereo unspecified) | 17 | – | – | – | – | – | 26.5
7 | CNc1ccc2c(c1)[C@H](NCCOc1cc(F)ccc1F)CCS2(=O)=O | 62 | > 1200 | 1200 | 19 | > 20 | – | 26.7
8 | O=S1(=O)CCC(NCCOc2cc(F)ccc2F)c2cc(F)ccc21 (stereo unspecified) | 12 | – | – | – | – | – | 23.1
9 | CS(=O)(=O)c1ccccc1CCCNCCOc1cc(F)ccc1Cl | 9.1 | 44 | 50 | – | – | – | –
10 | COc1cccc2c1C(NCCOc1cc(F)ccc1F)CCS2(=O)=O (stereo unspecified) | 9.5 | – | – | – | – | – | 28.6
11 | CNc1ccc2c(c1)[C@@H](NCCOc1cc(F)ccc1F)CCS2(=O)=O | 0.3 | 150 | 130 | 430 | 500 | 5.5 | 20.7
12 | COc1ccc2c(c1)C(NCCOc1cc(F)ccc1F)CCS2(=O)=O (stereo unspecified) | 1.5 | – | – | – | – | – | 22.7
13 | COc1cccc2c1S(=O)(=O)CCC2NCCOc1cc(F)ccc1F (stereo unspecified) | 170 | – | – | – | – | – | 17.1
14 | CS(=O)(=O)c1ccccc1CNCCOc1cc(F)ccc1Cl | 4.3 | > 120 | > 270 | – | – | 140 | –
15 | COc1ccc2c(c1)S(=O)(=O)CCC2NCCOc1cc(F)ccc1F (stereo unspecified) | 38 | – | – | – | – | – | 34.3
16 | CS(=O)(=O)c1ccc2c(c1)C(NCCOc1cc(F)ccc1F)CCS2(=O)=O (stereo unspecified) | 310 | – | – | – | – | – | 5.2
17 | CNc1ccc2c(c1)C(NCCOc1cc(F)ccc1F)CCS2(=O)=O (stereo unspecified) | 0.85 | 430 | 350 | 410 | 510 | 80 | 26.1
18 | CS(=O)(=O)c1ccccc1CCNCCOc1cc(F)ccc1Cl | 8.6 | 30 | 150 | – | – | – | –
19 | O=S1(=O)CCC(NCCOc2cc(F)ccc2Cl)c2ccccc21 (stereo unspecified) | 3.9 | > 120 | > 270 | – | – | 54 | 52.3
